This note sets out measurements from ChEMBL document CHEMBL3232959, “Design, synthesis and biological evaluation of small-azo-dyes as potent Vesicular Glutamate Transporters inhibitors” (Eur J Med Chem, 2014).

Active and inactive are the calls of the source. The rule behind the calls is not given here.

The nature of assay [1]: Inhibition of rat brain VGLUT assessed as inhibition of [3H]glutamate uptake into vesicles after 10 mins by scintillation spectrophotometry. Summed up: (§1)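 Crude rat synaptic vesicles were incubated at 37 °C in 10 mM HEPES-KOH pH 7.4 with 4 mM MgSO4, 4 mM KCl, 1 mM L-aspartate and test compound in DMSO. Uptake was started with ATP/Glu containing [3H]Glu and run for 10 min. It was stopped with ice-cold buffer, GF/C filtered, washed 4 times and counted by scintillation. Blanks without ATP or with CCCP/Trypan Blue were subtracted to give ATP-dependent uptake. At least triplicate.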

The species named for assay [2] is Rattus norvegicus. The assay can be described thus: Inhibition of rat brain VGLUT assessed as inhibition of [3H]glutamate uptake into vesicles at 20 uM after 10 mins by scintillation spectrophotometry. An outline of the steps:
as §1

For assay [3], the species on record is Homo sapiens. In words: Agonist activity at mGluR (unknown origin) at 200 uM by cell-based assay.
The species entered for assay [4] is Homo sapiens. The assay can be described thus: Antagonist activity at mGluR (unknown origin) at 200 uM by cell-based assay.
For assay [5], the target named is Synaptic vesicular amine transporter VMAT2 (Rattus norvegicus) (UniProt Q01827). The assay can be described thus: Inhibition of rat vesicular monoamine transporter 2 assessed as inhibition of dopamine uptake at 200 uM.
For assay [6], the species on record is Rattus norvegicus. The assay can be described thus: Inhibition of rat brain VGLUT assessed as inhibition of [3H]glutamate uptake into vesicles at 250 uM after 10 mins by scintillation spectrophotometry.
Assay [7] in a line: Competitive inhibition of rat brain VGLUT assessed as inhibition of [3H]glutamate uptake into vesicles after 10 mins by scintillation spectrophotometry. Summed up:
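Crude rat synaptic vesicles (50 µg aliquots) incubated in 10 mM HEPES-KOH pH 7.4, sucrose, 4 mM MgSO4, 4 mM KCl, L-aspartate. Uptake started with ATP plus Glu and [3H]Glu, 10 min at 37 °C. Compounds added from DMSO, final 0.20 nM upward. Ice-cold buffer stop, GF/C filtration, four washes, scintillation counting. Uptake without ATP or with CCCP/Trypan Blue subtracted; at least triplicate.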

`COc1cc(-c2ccc(/N=N/c3ccc4c(S(=O)(=O)O)cc(S(=O)(=O)O)c(N)c4c3O)c(OC)c2)ccc1/N=N/c1ccc2c(S(=O)(=O)O)cc(S(=O)(=O)O)c(N)c2c1O` [CHICAGO SKY BLUE]: the IC50 (usually the concentration needed to halve the response being measured) in assay [1] amounted to 3000 nM.

Regarding `N=c1ccc2c(=O)/c(=N\Nc3ccc(I)cc3Cl)c(S(=O)(=O)O)cc=2/c1=N/Nc1ccc(I)cc1Cl`, in the assay listed under Rattus norvegicus [2], the inhibition (as a rule, the share of the control response that was lost under treatment) was “inactive”.

With `Nc1ccc(-c2ccc(N/N=C3\C(=O)c4c(N)cc(S(=O)(=O)O)cc4C=C3S(=O)(=O)O)c(Cl)c2)cc1Cl`, the inhibition in the assay listed under Rattus norvegicus [2] stood at 88%. Further, the IC50 in assay [1] worked out at 1600 nM. For the same molecule, the outcome in the assay listed under Homo sapiens [3] and in the assay filed under Homo sapiens [4] was inactive. Also, the inhibition entry in assay [5] is “inactive”.

As for `Nc1cc(S(=O)(=O)O)cc2c1C(=O)/C(=N\Nc1ccc(C(=O)O)cc1)C(S(=O)(=O)O)=C2`, the inhibition in the assay listed under Rattus norvegicus [2] came to 15%. In addition, in assay [5], the inhibition result is “inactive”.

In the case of `Nc1ccc(-c2ccc(N/N=C3\C(=O)c4c(N)cc(S(=O)(=O)O)cc4C=C3S(=O)(=O)O)c(C(F)(F)F)c2)cc1C(F)(F)F`, in the assay filed under Rattus norvegicus [2], the inhibition amounted to 98%. Moreover, the IC50 in assay [1] was 1800 nM. The inhibition result in assay [5] is “inactive”.

For `Cc1cc(C(=O)O)ccc1N/N=C1\C(=O)c2c(N)cc(S(=O)(=O)O)cc2C=C1S(=O)(=O)O`, the inhibition in the assay filed under Rattus norvegicus [2] turned out to be 15%. Further, in assay [5], the inhibition result was “inactive”.

Consider `Nc1cc(S(=O)(=O)O)cc2c1C(=O)/C(=N\Nc1ccc(I)cc1C(F)(F)F)C(S(=O)(=O)O)=C2`, for which, in the assay listed under Rattus norvegicus [2], the inhibition came to 83%. The IC50 in assay [1] was 5800 nM. In assay [5], the inhibition entry is “inactive”.

As for `Cc1cc(I)ccc1N/N=C1\C(=O)c2c(N)cc(S(=O)(=O)O)cc2C=C1S(=O)(=O)O`, the inhibition in the assay listed under Rattus norvegicus [2] is 83%. For the same molecule, in assay [1], the IC50 came out at 2100 nM. The result in the assay filed under Homo sapiens [3] and in the assay listed under Homo sapiens [4] was inactive. The inhibition result in assay [5] is “inactive”.

`O=C(O)c1cc(C(=O)O)c2cccc(O)c2n1`: the IC50 in assay [1] is 286000 nM.

Turning to `O=C1C(S(=O)(=O)O)=Cc2cc(S(=O)(=O)O)ccc2/C1=N/Nc1ccc(I)cc1Cl`, the inhibition entry in the assay listed under Rattus norvegicus [2] was “inactive”.

Take `O=C(O)c1cc(C(=O)O)c2cc(/N=N/c3ccc(-c4ccccc4)cc3)ccc2n1`: the IC50 in assay [1] stood at 288000 nM.

As for `Nc1cc(S(=O)(=O)O)cc2c1C(=O)/C(=N\Nc1c(O)c(F)c(C(=O)O)c(F)c1F)C(S(=O)(=O)O)=C2`, in the assay listed under Rattus norvegicus [2], the inhibition was 18%. Also, the inhibition entry in assay [5] was “inactive”.

In the case of `O=C(O)c1cc(C(=O)O)c2ccccc2n1`, the inhibition result in the assay filed under Rattus norvegicus [6] is “inactive”.

As to `Cc1cc(-c2ccc(/N=N/c3c(S(=O)(=O)O)cc4cc(S(=O)(=O)O)cc(N)c4c3O)c(C)c2)ccc1/N=N/c1c(S(=O)(=O)O)cc2cc(S(=O)(=O)O)cc(N)c2c1O` [TRYPAN BLUE], the IC50 came out at 50 nM in assay [1] and 100 nM in assay [7].

As for `COc1cc(Br)ccc1N/N=C1\C(=O)c2c(N)cc(S(=O)(=O)O)cc2C=C1S(=O)(=O)O`, in the assay listed under Rattus norvegicus [2], the inhibition was 42%. For the same molecule, the IC50 in assay [1] is above 20000 nM. For the same molecule, the inhibition result in assay [5] is “inactive”.

Consider `Nc1cc(S(=O)(=O)O)cc2c1C(=O)/C(=N\Nc1c(F)c(F)c(-c3c(F)c(F)c(N)c(F)c3F)c(F)c1F)C(S(=O)(=O)O)=C2`, for which the inhibition in the assay listed under Rattus norvegicus [2] stood at 96%. The IC50 in assay [1] was found to be 3300 nM. Moreover, the inhibition entry in assay [5] is “inactive”.

On to `Nc1cc(S(=O)(=O)O)cc2c1C(=O)/C(=N\Nc1ccc(C(=O)O)cc1C(F)(F)F)C(S(=O)(=O)O)=C2`, for which, in the assay listed under Rattus norvegicus [2], the inhibition amounted to 76%. Besides, in assay [1], the IC50 worked out at 6800 nM. Moreover, the inhibition entry in assay [5] is “inactive”.

As to `Nc1cc(S(=O)(=O)O)cc2c1C(=O)/C(=N\Nc1ccc(I)cc1F)C(S(=O)(=O)O)=C2`, the inhibition in the assay filed under Rattus norvegicus [2] was 46%. Also, the inhibition entry in assay [5] is “inactive”.

Consider `Nc1cc(S(=O)(=O)O)cc2c1C(=O)/C(=N\Nc1ccc(Br)cc1)C(S(=O)(=O)O)=C2`, for which the inhibition in the assay listed under Rattus norvegicus [2] amounted to 33%. Besides, the inhibition result in assay [5] is “inactive”.

In the case of `Nc1ccc(-c2ccc(N/N=C3\C(=O)c4c(N)cc(S(=O)(=O)O)cc4C=C3S(=O)(=O)O)cc2)cc1`, in the assay listed under Rattus norvegicus [2], the inhibition stood at 25%. Besides, the inhibition result in assay [5] was “inactive”.

Take `Cc1cc(C(=O)O)cc(C)c1N/N=C1\C(=O)c2c(N)cc(S(=O)(=O)O)cc2C=C1S(=O)(=O)O`: the inhibition in the assay filed under Rattus norvegicus [2] amounted to 5%. Besides, in assay [5], the inhibition result is “inactive”.

Consider `Nc1cc(S(=O)(=O)O)cc2c1C(=O)/C(=N\Nc1ccc(C(=O)O)cc1F)C(S(=O)(=O)O)=C2`, for which the inhibition in the assay filed under Rattus norvegicus [2] is 18%. In assay [5], the inhibition result is “inactive”.

In the case of `Nc1ccc(-c2ccc(N/N=C3\C(=O)c4c(N)cc(S(=O)(=O)O)cc4C=C3S(=O)(=O)O)c(F)c2)cc1F`, in the assay filed under Rattus norvegicus [2], the inhibition was determined as 74%. Moreover, the IC50 in assay [1] stood at 4800 nM. In addition, the inhibition result in assay [5] was “inactive”.

In the case of `COc1cc(C(=O)O)ccc1N/N=C1\C(=O)c2c(N)cc(S(=O)(=O)O)cc2C=C1S(=O)(=O)O`, in the assay listed under Rattus norvegicus [2], the inhibition is 25%. In assay [5], the inhibition entry was “inactive”.

As for `O=C1/C(=N\Nc2ccc(I)cc2Cl)C(S(=O)(=O)O)=Cc2cc(S(=O)(=O)O)ccc21`, the inhibition result in the assay listed under Rattus norvegicus [2] is “inactive”.

As for `Nc1cc(S(=O)(=O)O)cc2cc(S(=O)(=O)O)cc(O)c12`, the inhibition result in the assay filed under Rattus norvegicus [2] is “inactive”.

Regarding `Nc1cc(S(=O)(=O)O)cc2c1C(=O)/C(=N\Nc1ccc(I)cc1Cl)C(S(=O)(=O)O)=C2`, the inhibition in the assay filed under Rattus norvegicus [2] stood at 45%. For the same molecule, the inhibition entry in assay [5] was “inactive”.

Take `Cc1cc(Br)cc(C)c1N/N=C1\C(=O)c2c(N)cc(S(=O)(=O)O)cc2C=C1S(=O)(=O)O`: the inhibition in the assay listed under Rattus norvegicus [2] came to 77%. For the same molecule, the IC50 in assay [1] stood at 2100 nM. In addition, in assay [5], the inhibition result is “inactive”.

Consider `Nc1cc(S(=O)(=O)O)cc2c1C(=O)/C(=N\Nc1ccc(C(=O)O)cc1Cl)C(S(=O)(=O)O)=C2`, for which the inhibition in the assay filed under Rattus norvegicus [2] amounted to 55%. Besides, the inhibition result in assay [5] is “inactive”.

As for `O=C(O)c1cc(C(=O)O)c2cc(/C=C/c3ccccc3)ccc2n1`, the 50% inhibitory concentration (IC50) in assay [1] turned out to be 40000 nM.

Turning to `Nc1cc(S(=O)(=O)O)cc2c1C(=O)/C(=N\Nc1c(O)c(F)c(Br)c(F)c1F)C(S(=O)(=O)O)=C2`, the inhibition in the assay listed under Rattus norvegicus [2] was 39%. Further, the inhibition entry in assay [5] was “inactive”.

`Cc1cc(-c2ccc(/N=N/c3ccc4c(S(=O)(=O)O)cc(S(=O)(=O)O)c(N)c4c3O)c(C)c2)ccc1/N=N/c1ccc2c(S(=O)(=O)O)cc(S(=O)(=O)O)c(N)c2c1O` [EVANS BLUE]: the IC50 in assay [1] stood at 87 nM.

Regarding `Cc1cc(-c2ccc(N/N=C3\C(=O)c4c(N)cc(S(=O)(=O)O)cc4C=C3S(=O)(=O)O)c(C)c2)ccc1N`, the inhibition in the assay listed under Rattus norvegicus [2] amounted to 52%. The inhibition result in assay [5] is “inactive”.
